# Test results taken from ChEMBL document CHEMBL1154315, “Discovery of 3-(2-cyano-4-pyridyl)-5-(4-pyridyl)-1,2,4-triazole, FYX-051 - a xanthine oxidoreductase inhibitor for the treatment of hyperuricemia [corrected]” (Bioorg Med Chem Lett, 2009).
# Legend:
# [1] = tested on: Rattus norvegicus; test: Reduction of uric acid level in rat serum at 0.3 mg/kg, po after 6 hrs by phosphotungstic acid method; assay type: functional; set-up: scale not given: the % may be the effect or the level left
# How it was run: (§1)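 Rats were dosed orally. Blood was drawn from the orbital sinus 2 or 6 h later, clotted 1 h at room temperature and centrifuged. Serum uric acid was measured by the phosphotungstic acid method. Values are mean ± SD of at least three rats.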
# [2] = target: T1, Xanthine dehydrogenase/oxidase (Bos taurus, UniProt P80457); test: Inhibition of bovine milk XOR-mediated uric acid formation after 15 mins by spectrophotometer
# [3] = tested on: Rattus norvegicus; test: Reduction of uric acid level in rat serum at 1 mg/kg, po after 6 hrs by phosphotungstic acid method; assay type: functional; set-up: scale not given: the % may be the effect or the level left; how it was run: as §1
# [4] = Cmax in rat at 3 mg/kg, po by LC-MS method; assay type: ADME, organism-based; set-up: dose 3 mg/kg, route oral; settings: in vivo
# How it was run: (§2)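 After oral dosing to rats, jugular vein blood was collected at predetermined times and centrifuged to plasma. Plasma was mixed with acetonitrile containing an internal standard and centrifuged, and the supernatant was analysed by LC–MS.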
# [5] = tested on: Rattus norvegicus; test: Reduction of uric acid level in rat serum at 0.3 mg/kg, po after 2 hrs by phosphotungstic acid method; assay type: functional; set-up: scale not given: the % may be the effect or the level left
# How it was run: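 Test compound dosed orally to rats; blood drawn from orbital sinus 2 or 6 h post-dose, clotted 1 h at room temperature, centrifuged. Serum uric acid measured by phosphotungstic acid method. Mean ± SD of at least three rats.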
# [6] = target: CYP3A4 (Homo sapiens, UniProt P08684); test: Inhibition of CYP3A4 in human liver microsomes assessed as inhibition of testosterone hydroxylation at 10 uM by HPLC analysis; assay type: ADME, Microsome; set-up: dose 10 uM; settings: probe testosterone (hydroxylation)
# [7] = Half life in rat at 3 mg/kg, po by LC-MS method; assay type: ADME, organism-based; set-up: dose 3 mg/kg, route oral; settings: in vivo
# [8] = Bioavailability in rat at 3 mg/kg; assay type: ADME, organism-based; settings: in vivo
# [9] = tested on: Rattus norvegicus; test: Reduction of uric acid level in rat serum at 3 mg/kg, po after 6 hrs by phosphotungstic acid method; assay type: functional; set-up: scale not given: the % may be the effect or the level left; how it was run: as §1
# [10] = target: T1, Xanthine dehydrogenase/oxidase; test: Inhibition of bovine milk XOR-mediated uric acid formation at 10 uM after 15 mins by spectrophotometer; settings: cattle, 0.25 h
# [11] = Cmax in rat at 1 mg/kg, po by LC-MS method; assay type: ADME, organism-based; set-up: dose 1 mg/kg, route oral; settings: in vivo; how it was run: as §2
# T1 sequence (P80457 whole entry): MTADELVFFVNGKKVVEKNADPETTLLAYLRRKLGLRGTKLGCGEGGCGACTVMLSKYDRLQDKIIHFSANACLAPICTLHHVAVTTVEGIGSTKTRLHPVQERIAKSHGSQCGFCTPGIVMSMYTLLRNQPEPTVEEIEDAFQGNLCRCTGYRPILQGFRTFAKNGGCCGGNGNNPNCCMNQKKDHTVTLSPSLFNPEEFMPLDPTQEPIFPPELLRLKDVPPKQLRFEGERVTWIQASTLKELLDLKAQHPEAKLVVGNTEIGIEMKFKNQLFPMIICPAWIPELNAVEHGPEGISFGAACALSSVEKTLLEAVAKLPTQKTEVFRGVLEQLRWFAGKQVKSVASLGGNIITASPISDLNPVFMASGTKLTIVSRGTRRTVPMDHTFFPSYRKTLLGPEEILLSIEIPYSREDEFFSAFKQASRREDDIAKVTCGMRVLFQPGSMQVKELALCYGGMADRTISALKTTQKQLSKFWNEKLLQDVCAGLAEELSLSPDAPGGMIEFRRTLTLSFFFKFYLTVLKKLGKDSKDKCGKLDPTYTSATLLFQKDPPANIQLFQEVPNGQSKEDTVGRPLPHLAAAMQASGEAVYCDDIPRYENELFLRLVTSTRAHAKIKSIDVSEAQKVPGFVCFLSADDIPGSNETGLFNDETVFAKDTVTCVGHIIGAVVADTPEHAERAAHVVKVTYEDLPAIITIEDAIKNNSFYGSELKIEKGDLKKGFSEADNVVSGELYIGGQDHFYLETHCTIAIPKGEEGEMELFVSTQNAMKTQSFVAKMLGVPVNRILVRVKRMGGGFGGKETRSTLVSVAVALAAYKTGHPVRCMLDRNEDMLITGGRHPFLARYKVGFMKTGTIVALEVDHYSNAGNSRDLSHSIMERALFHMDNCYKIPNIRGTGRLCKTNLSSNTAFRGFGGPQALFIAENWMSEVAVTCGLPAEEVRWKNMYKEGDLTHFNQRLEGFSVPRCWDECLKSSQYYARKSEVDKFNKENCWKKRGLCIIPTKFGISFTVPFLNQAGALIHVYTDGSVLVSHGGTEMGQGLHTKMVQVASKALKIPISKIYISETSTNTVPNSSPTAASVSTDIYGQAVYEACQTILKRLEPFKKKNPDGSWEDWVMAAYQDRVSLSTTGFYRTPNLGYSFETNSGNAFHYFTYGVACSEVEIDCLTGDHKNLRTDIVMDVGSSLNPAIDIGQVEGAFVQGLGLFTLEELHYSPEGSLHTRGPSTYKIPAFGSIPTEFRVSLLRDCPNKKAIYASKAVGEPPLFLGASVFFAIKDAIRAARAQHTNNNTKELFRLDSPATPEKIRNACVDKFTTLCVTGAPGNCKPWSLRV
# Sequence of CYP3A4 (P08684 whole entry): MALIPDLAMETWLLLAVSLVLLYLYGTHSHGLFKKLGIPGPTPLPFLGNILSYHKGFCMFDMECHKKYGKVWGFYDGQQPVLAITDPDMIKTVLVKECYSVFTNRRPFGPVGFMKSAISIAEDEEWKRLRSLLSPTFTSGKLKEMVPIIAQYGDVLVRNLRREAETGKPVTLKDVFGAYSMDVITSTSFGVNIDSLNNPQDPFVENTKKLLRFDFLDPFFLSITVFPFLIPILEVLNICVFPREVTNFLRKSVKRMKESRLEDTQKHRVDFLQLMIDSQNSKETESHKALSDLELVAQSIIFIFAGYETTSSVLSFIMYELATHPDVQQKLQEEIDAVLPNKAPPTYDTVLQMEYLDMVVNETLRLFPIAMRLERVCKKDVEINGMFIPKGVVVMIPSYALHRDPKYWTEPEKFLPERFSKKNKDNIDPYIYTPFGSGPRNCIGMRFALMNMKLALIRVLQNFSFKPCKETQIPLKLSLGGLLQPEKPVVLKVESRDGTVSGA
SMILES,Activity [1] [%],IC50 [2] [nM],further results
CSc1cc(-c2nc(-c3ccnc(C#N)c3)n[nH]2)ccn1,-3.7,–,–
N#Cc1ccc(-c2n[nH]c(-c3ccncc3)n2)cn1,–,38,"Activity ([3]; dose 0.3 mg/kg, in the assay text read “at 0.3 mg/kg” for “at 1 mg/kg”): -4%"
Cc1cc(-c2n[nH]c(-c3ccnc(OCC(C)C)c3)n2)ccn1,2.3,63,Cmax [4]: 1440 ng/mL
CC(C)COc1ccc(-c2n[nH]c(-c3ccncc3)n2)cc1[N+](=O)[O-],33.7,3.7,–
N#Cc1cc(-c2n[nH]c(-c3ccncc3)n2)ccn1 [TOPIROXOSTAT],51.1,5.3,Activity [5]: 59.9%; inhibition at 10 µM [6]: 18.6%; half-life [7]: 19.7 h; bioavailability [8]: 69.6%
N#Cc1cc(-c2n[nH]c(-c3ccnc(C#N)c3)n2)ccn1,32,18,–
Cc1cc(-c2nc(-c3ccc(OCC(C)C)c(C#N)c3)n[nH]2)ccn1,46,17,–
CC(C)COc1ccc(-c2n[nH]c(-c3ccnc(C#N)c3)n2)cn1,–,590,Activity [9]: -6.1%
CC(C)CSc1cc(-c2nc(-c3ccnc(C#N)c3)n[nH]2)ccn1,-1.4,–,–
CC(C)COc1cc(-c2nc(-c3ccnc(C#N)c3)n[nH]2)ccn1,1.9,–,–
N#Cc1cc(-c2n[nH]c(-c3ccnc(Cl)c3)n2)ccn1,33.6,39,inhibition at 10 µM [6]: 3.6%; Cmax [4]: 5340 ng/mL
COc1ccc(-c2n[nH]c(-c3ccnc(C)c3)n2)cc1[N+](=O)[O-],19.3,17,–
Cc1cc(-c2n[nH]c(-c3ccnc(C)c3)n2)ccn1,26.1,310,inhibition at 10 µM [6]: 15.3%
CC(C)COc1ccc(-c2n[nH]c(-c3ccncc3)n2)cc1C#N,36.3,4.9,–
Cc1cc(-c2nc(-c3ccc(OCC(C)C)c([N+](=O)[O-])c3)n[nH]2)ccn1,39.1,10,–
c1cncc(-c2n[nH]c(-c3ccncc3)n2)c1,–,130,inhibition at 10 µM [6]: 10.4%; Activity ([3]; dose 1 mg/kg): -7.7%
Cc1cc(-c2n[nH]c(-c3ccnc(-c4ccccc4)c3)n2)ccn1,8,59,–
Cc1cc(-c2n[nH]c(-c3ccnc(Cl)c3)n2)ccn1,32.9,89,Cmax [4]: 4070 ng/mL

SMILES,Activity [1] [%],IC50 [2] [nM],further results
Clc1cc(-c2n[nH]c(-c3ccncc3)n2)ccn1,–,7.9,inhibition at 10 µM [6]: 54.1%; Cmax [4]: 4360 ng/mL; Activity ([3]; dose 1 mg/kg): 26.5%
Cc1cc(-c2nc(-c3ccc(Cl)c([N+](=O)[O-])c3)n[nH]2)ccn1,19.8,30,–
Oc1ncnc2[nH]ncc12 [ALLOPURINOL],-3.3,–,Activity [5]: 35.9%
Brc1cc(-c2n[nH]c(-c3ccncc3)n2)ccn1,-6.2,9.9,–
c1ccc(-c2n[nH]c(-c3ccncc3)n2)nc1,–,–,inhibition at 10 µM [6]: 20.3%; inhibition at 10 µM [10]: 31%
O=[N+]([O-])c1cc(-c2n[nH]c(-c3ccncc3)n2)ccc1Cl,0.9,4.7,–
c1ccc(-c2cc(-c3n[nH]c(-c4ccncc4)n3)ccn2)cc1,-0.4,6.8,–
Cc1cc(-c2nc(-c3ccc(OCC(C)C)nc3)n[nH]2)ccn1,13,170,–
Fc1cc(-c2n[nH]c(-c3ccncc3)n2)ccn1,-0.2,48,inhibition at 10 µM [6]: 40.2%
CSc1cc(-c2nc(-c3ccnc(C)c3)n[nH]2)ccn1,19.2,170,–
Cc1cc(-c2nc(-c3ccncc3)n[nH]2)ccn1,-0.4,28,inhibition at 10 µM [6]: 24.7%; Cmax [11]: 1240 ng/mL
N#Cc1cc(-c2n[nH]c(-c3ccnc(-c4ccccc4)c3)n2)ccn1,4.2,–,–
COc1ccc(-c2n[nH]c(-c3ccncc3)n2)cc1[N+](=O)[O-],19.6,3.3,–
CC(C)COc1ccc(-c2n[nH]c(-c3ccncc3)n2)cn1,13.4,24,Activity [9]: 13.4%
COCCOCCOc1ccc(-c2nc(-c3ccnc(C)c3)n[nH]2)cc1C#N,52,31,–
Cc1cc(-c2n[nH]c(-c3ccnc(SCC(C)C)c3)n2)ccn1,4.5,46,–
Cc1cc(-c2n[nH]c(-c3ccnc(C#N)c3)n2)ccn1,41.1,59,inhibition at 10 µM [6]: 4.7%; Cmax [4]: 3970 ng/mL
c1cc(-c2n[nH]c(-c3ccncc3)n2)ccn1,–,170,inhibition at 10 µM [6]: 18.5%; Activity ([3]; dose 1 mg/kg): -6.8%
